Screens deposited in PubChem by several laboratories.
APP 5'UTR act: activators of APP 5'UTR luciferase reporter, primary screen, SH-SY5Y cells. SH-SY5Y APP 5'UTR luciferase reporter, luminescence; zero percent = DMSO vehicle wells. activation, % at 2 µM. 190,000 compounds, 1% hits;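 active = activation above a set limit, based on mean plus 3 SD of controls, cut at about 140% in these data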
STAT3 inh: IL-6 driven STAT3 reporter inhibitors, primary screen, U3A cells, luciferase, luminescence, MLSCN library. IL-6 STAT3-luciferase reporter; host cell line lacks STAT1. inhibition, % at 5.5 µM. 190,000 compounds, 0.89% hits;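 active = inhibition above the mean inhibition across all screened compounds plus 3 SD, cut at about 44% in these data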;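 also: 0% = DMSO only wells and 100% = 100 µM nifuroxazide control wells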
STAT3 act: IL-6 driven STAT3 reporter potentiators, primary screen, U3A cells, luciferase, luminescence, MLSCN library; 190,000 compounds, 0.91% hits; activation (% of control), % at 5.6 µM; IL-6 STAT3-luciferase reporter; 100% = signal with IL-6 EC80 alone; AID 871, 2007;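 active = activation above the screen-wide mean of compound activation plus 3 SD, cut at about 130% in these data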;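 also: 0% = background luminescence of wells with medium and substrate only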
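Material: human U3A cells carrying STAT3-luciferase construct. Measured by: reporter luminescence signal. Timing: compound 1 h, then IL-6 6 h at 37 °C.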
STAT1 activator: STAT1 signaling activators, primary screen, cell-based, HTS, luciferase reporter | NIH 3T3 STAT1-luciferase reporter, IFN-gamma, luminescence; 100% = IFN-gamma alone, no compound | activation (% of control), % at 5.5 µM | 200,000 compounds, 2.6% hits | AID 932, 2007;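 active = activation above the screen-wide mean activation plus 3 SD, cut at about 130% in these data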;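 also: raw ratio to IFN-gamma control signal so 100% means no change and 0% no light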
NF-kB neuron act: activators of NF-kB expression in neurons, primary screen, cell-based, HTS; 190,000 compounds, 1.6% hits; fold change at 12.5 µM; AID 1239, 2008; human neuronal cells, NF-kB reporter expression; hits give high values; in the data active = fold change above about 3.3
STAT1 inh-1: STAT1 signaling inhibitors, primary screen, cell-based, HTS, luciferase reporter; NIH 3T3 STAT1-luciferase reporter, IFN-gamma, luminescence; inhibition, % at 5.5 µM; 200,000 compounds, 0.35% hits; AID 920, 2007;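 active = inhibition above a set limit, the mean inhibition across all tested compounds plus 3 SD, cut at about 34% in these data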;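 also: 0% = IFN-gamma with DMSO and 100% = IFN-gamma with 300 µM nifuroxazide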
STAT1 inh-2: STAT1 signaling inhibitors, confirmation, cell-based, HTS, luciferase reporter. AID 1263, 2008. inhibition, % at 5.5 µM. shares compounds with STAT1 inh-1. 200 compounds, 55% hits. NIH 3T3 STAT1-luciferase reporter, IFN-gamma, luminescence;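 active = triplicate mean inhibition exceeding the hit cutoff computed for the primary STAT1 screen, cut at about 35% in these data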;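 also: 0% = DMSO with IFN-gamma and 100% = 300 µM nifuroxazide with IFN-gamma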
NFkB inh: NF-kB reporter inhibitors, TNF-alpha stimulated, counter-screen for STAT1 inhibitor project, cell-based, HEK293T, luciferase luminescence. AID 1303, 2008. 200 compounds, 30% hits. shares compounds with STAT1 inh-1. inhibition, % at 5.7 µM. TNF-alpha induced;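 active = inhibition above the mean of solvent-only control wells plus 3 SD of those wells, cut at about 15% in these data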;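 also: 0% = DMSO with TNF-alpha and 100% = MG-132 control with TNF-alpha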
STAT3 inh STAT1c: STAT3 reporter inhibition by STAT1 hits, counter-screen for STAT1 inhibitor project, U3A cells, luciferase, luminescence, triplicate | shares compounds with STAT1 inh-1 | IL-6 STAT3 luciferase reporter; cells lacking STAT1 | inhibition, % at 5.7 µM | 200 compounds, 20% hits;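 active = inhibition above the mean of solvent-only control wells plus 3 SD, set per campaign, cut at about 25% in these data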;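 also: 0% = IL-6 plus DMSO and 100% = IL-6 plus nifuroxazide control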
Numbers without * were called inactive; . = no result given. The list is not random: actives were taken first. Their share in the collection is about 5.1%.

SMILES	APP 5'UTR act	STAT3 inh	STAT3 act	STAT1 activator	NF-kB neuron act	STAT1 inh-1	STAT1 inh-2	NFkB inh	STAT3 inh STAT1c
CC1CCN(c2ccccc2NC(=O)c2ccc(C#N)cc2F)CC1	16.8	8.9	92.7	104.9	1.73	-5.2	.	.	.
COc1ccc(CCNc2nc(C)nc3c2oc2ccccc23)cc1OC	19.6	34.3	71.7	85.2	0.46	16.1	.	.	.
CCOC(=O)c1nc(NCc2cccnc2)c2ccccc2n1	-3.7	-3.8	103.0	101.5	1.24	-1.7	.	.	.
Cc1cc(C)n(S(=O)(=O)/C=C/c2ccccc2)n1	-17.4	29.3	77.8	65.3	0.96	37.9*	42.4*	-3.2	3.5
CC1CC(C)CN(CCCNC(=O)c2ccc(CS(=O)(=O)Cc3ccccc3F)o2)C1 (stereo not drawn)	-4.6	6.7	97.8	111.1	1.28	-12.0	.	.	.
CCOc1cc(C2C(C(=O)c3ccc(C)o3)=C(O)C(=O)N2CCc2ccccc2)ccc1O (stereo not drawn)	-7.8	2.2	106.7	102.2	1.28	-3.9	.	.	.
O=C(O)c1ccccc1C(=O)Nc1ccc(Oc2cccc3ccccc23)cc1	-58.7	29.1	81.0	41.6	1.06	62.6*	17.7	22.8*	-12.8
Cn1cc([N+](=O)[O-])c(C(=O)Nc2cc(Oc3ccccc3)cc([N+](=O)[O-])c2)n1	-97.4	18.4	87.2	69.2	0.72	34.8*	40.4*	24.0*	-0.7
O=C(CSc1nc2ccccc2c(=O)n1Cc1ccco1)N1CCCC1	17.4	4.3	98.3	65.8	0.77	36.8*	19.1	9.9	9.6
Fc1cccc(NC(=S)NCCc2ccccc2)c1	31.6	11.3	89.2	88.5	1.7	14.3	.	.	.
O=c1sc(Nc2ccccc2)nc2ccccc12	19.4	8.4	94.8	88.0	0.88	11.2	.	.	.
Cc1cc(C(=O)CSc2nncs2)c(C)n1Cc1ccco1	181.4*	42.7	66.6	66.5	4.73*	35.3*	-14.7	20.5*	25.6*
CC(C)COc1ccc(C/C(N)=N/n2cnnc2)cc1	18.3	25.4	79.9	67.2	0.87	35.3*	32.3	10.6	39.1*
Cc1ccccc1N=C1NC(=O)CS1	-8.0	8.9	97.6	98.4	1.07	1.7	.	.	.
CCC(=O)Nc1cccc(-c2nnc(SCC(=O)NCc3ccco3)n2C)c1	-1.3	5.0	97.9	107.2	1.27	-7.9	.	.	.
Cc1ccc(-n2nnc(-c3nccs3)n2)cc1	117.9	.	.	23.9	2.53	82.7*	48.6*	76.3*	84.8*
CC(=O)c1cc(CC=C(C)C)c(O)c(CC=C(C)C)c1O	13.9	-2.5	107.6	98.6	1.22	1.5	.	.	.
N#C/C(=N\Nc1cccc([N+](=O)[O-])c1)C(=O)c1ccc(Br)cc1	-6.9	37.7	72.0	35.0	0.49	69.2*	43.8*	12.1	29.1*
O=C(C1CCC(CNc2nc(=S)[nH]c3ccccc23)CC1)N1CCN(c2ccc(F)cc2)CC1 (stereo not drawn)	1.9	5.6	96.6	54.6	0.76	48.0*	33.2	5.8	18.6
Cc1cc2c(c(=O)n1Cc1cccnc1)C(c1ccc(F)cc1)C(C#N)=C(N)O2 (stereo not drawn)	29.9	4.7	98.2	95.0	0.77	5.5	.	.	.
